Measurements taken from ChEMBL document CHEMBL2029225, “Synthesis of marine-derived 3-alkylpyridinium alkaloids with potent antiprotozoal activity” (ACS Med Chem Lett, 2011).
pEC50: −log10 of the molar value. Calls of active or inactive are those of the source. No cut-off for these calls is given here.

Tests used:
[1] = test system: Trypanosoma brucei brucei; assay: Antitrypanosomal activity against bloodstream form of Trypanosoma brucei brucei 427 (BS221) after 72 hrs by alamar blue assay; assay type: functional, organism-based
[2] = test system: Trypanosoma brucei brucei; assay: Antitrypanosomal activity against TbAt1-deficient bloodstraem form of Trypanosoma brucei brucei 427 (BS221) after 72 hrs by alamar blue assay; assay type: functional, organism-based
[3] = test system: Trypanosoma brucei brucei; assay: Antitrypanosomal activity against TbAt1-deficient bloodstraem form Trypanosoma brucei brucei B48 after 72 hrs by alamar blue assay; assay type: functional, organism-based; settings: B48, 72 h
Leishmania major = assay: Antileishmanial activity against promastigotes of Leishmania major Friedlin after 72 hrs by alamar blue assay; assay type: functional, organism-based
Leishmania mexicana = assay: Antileishmanial activity against amastigotes of Leishmania mexicana MNYC/BZ/62/M379 after 72 hrs by alamar blue assay; assay type: functional, organism-based; settings: MNYC/BZ/62/M379, 72 h
Plasmodium falciparum = assay: Antiplasmodial activity against Plasmodium falciparum 3D7 assessed as inhibition of [3H]hypoxanthine incorporation after 18 hrs by liquid scintillation counting; assay type: functional, organism-based
HEK-293T = assay: Cytotoxicity against human HEK293T cells after 72 hrs by alamar blue assay; assay type: cell-based
[4] = Selectivity ratio of EC50 for human HEK293 cells to EC50 for bloodstream form of Trypanosoma brucei brucei 427 (BS221); assay type: ADME, cell-based; settings: read-out: Ratio EC50
[5] = Selectivity ratio of EC50 for human HEK293 cells to EC50 for TbAt1-deficient bloodstraem form of Trypanosoma brucei brucei 427 (BS221); assay type: ADME, cell-based; settings: read-out: Ratio EC50
[6] = Selectivity ratio of EC50 for human HEK293 cells to EC50 for Leishmania major Friedlin; assay type: ADME, cell-based; settings: read-out: Ratio EC50
[7] = Selectivity ratio of EC50 for human HEK293 cells to EC50 for Leishmania mexicana MNYC/BZ/62/M379; assay type: ADME, cell-based; settings: read-out: Ratio EC50
[8] = test system: Trypanosoma brucei brucei; assay: Antitrypanosomal activity against bloodstream form of Trypanosoma brucei brucei 427 (BS221) assessed as increased propidium iodide uptake at 50 to 100 uM after 30 mins by real-time cell lysis assay; assay type: functional, organism-based
Outline: (§1)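 Real-time lysis assay with bloodstream-form T. brucei: propidium iodide in the medium fluoresces only on binding DNA/RNA in membrane-compromised cells. Fluorescence was followed for up to 8 h across a range of concentrations. The read-out was the time to reach 80% lysis versus concentration.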

[9] = test system: Trypanosoma brucei brucei; assay: Antitrypanosomal activity against bloodstream form of Trypanosoma brucei brucei 427 (BS221) assessed as increased propidium iodide uptake at >/=100 times EC50 after 8 hrs by real-time cell lysis assay; assay type: functional, organism-based; outline: as §1
[10] = test system: Trypanosoma brucei brucei; assay: Antitrypanosomal activity against bloodstream form of Trypanosoma brucei brucei s427 assessed as increase in propidium iodide uptake at 0.3 to 1 uM up to 48 hrs by flow cytometry; assay type: functional, organism-based
Outline: (§2)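 Bloodstream-form T. brucei cultures were exposed to compound for up to 48 h, with duplicate samples taken at 24 and 48 h. Lysis sample: PI added directly for 10 min. DNA-content sample: fixed in 70% methanol or permeabilized with digitonin, RNase-treated, then PI-stained. 10000 cells were counted per panel by flow cytometry, and the experiment was run three times.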

[11] = test system: Trypanosoma brucei brucei; assay: Antitrypanosomal activity against bloodstream form of Trypanosoma brucei brucei s427 assessed as DNA fragmentation at 0.3 to 1 uM up to 48 hrs by flow cytometry; assay type: functional, organism-based; outline: as §2
[12] = test system: Trypanosoma brucei brucei; assay: Antitrypanosomal activity against digitonin permeabilized bloodstream form of Trypanosoma brucei brucei s427 assessed as DNA fragmentation at 0.3 to 1 uM up to 48 hrs by flow cytometry; assay type: functional, organism-based; outline: as §2
[13] = test system: Trypanosoma brucei brucei; assay: Antitrypanosomal activity against digitonin permeabilized bloodstream form of Trypanosoma brucei brucei s427 assessed as increase in propidium iodide uptake at 0.3 to 1 uM up to 48 hrs by flow cytometry; assay type: functional, organism-based; outline: as §2
[14] = test system: Trypanosoma brucei brucei; assay: Antitrypanosomal activity against digitonin permeabilized bloodstream form of Trypanosoma brucei brucei s427 assessed as decrease in 2C/4C DNA content by DAPI staining-based fluorescent microscopy; assay type: functional, organism-based
[15] = test system: Trypanosoma brucei brucei; assay: Antitrypanosomal activity against Trypanosoma brucei brucei 427 at 10 uM after 24 hrs by hemocytometry; assay type: functional, organism-based
Outline: (§3)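 Reversibility test: bloodstream-form T. brucei cultures seeded at 2 × 10⁴ cells, compound added at t = 0 h. Compound was washed out after 24 h or 48 h, or left in. Growth was monitored over 72 h against drug-free controls.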

[16] = test system: Trypanosoma brucei brucei; assay: Antitrypanosomal activity against Trypanosoma brucei brucei 427 at 0.1 uM after 72 hrs by hemocytometry; assay type: functional, organism-based; outline: as §3
[17] = test system: Trypanosoma brucei brucei; assay: Antitrypanosomal activity against bloodstream form of Trypanosoma brucei brucei s427 assessed as cell cylce arrest at 0.3 uM after 24 hrs by flow cytometry; assay type: functional, organism-based; outline: as §2
[18] = test system: Trypanosoma brucei brucei; assay: Antitrypanosomal activity against bloodstream form of Trypanosoma brucei brucei s427 assessed as increase in propidium iodide uptake at 0.3 uM after 48 hrs by flow cytometry; assay type: functional, organism-based; outline: as §2
[19] = test system: Trypanosoma brucei brucei; assay: Antitrypanosomal activity against bloodstream form of Trypanosoma brucei brucei s427 assessed as DNA fragmentation at 0.3 uM after 48 hrs by flow cytometry; assay type: functional, organism-based; outline: as §2
[20] = test system: Trypanosoma brucei brucei; assay: Antitrypanosomal activity against digitonin permeabilized bloodstream form of Trypanosoma brucei brucei s427 assessed as increase in propidium iodide uptake at 1 uM at 24 hrs by flow cytometry; assay type: functional, organism-based; outline: as §2
[21] = test system: Trypanosoma brucei brucei; assay: Antitrypanosomal activity against digitonin permeabilized bloodstream form of Trypanosoma brucei brucei s427 assessed as DNA fragmentation at 1 uM at 24 hrs by flow cytometry; assay type: functional, organism-based; outline: as §2
[22] = test system: Trypanosoma brucei brucei; assay: Antitrypanosomal activity against Trypanosoma brucei brucei 427 at 1 uM after 24 hrs by hemocytometry; assay type: functional, organism-based; outline: as §3
[23] = test system: Trypanosoma brucei brucei; assay: Antitrypanosomal activity against bloodstream form of Trypanosoma brucei brucei 427 (BS221) assessed as increased propidium iodide uptake at 10 to 50 times EC50 after by real-time cell lysis assay; assay type: functional, organism-based; outline: as §1
[24] = Selectivity ratio of EC50 for human HEK293 cells to EC50 for Plasmodium falciparum 3D7; assay type: ADME, cell-based; settings: read-out: Ratio EC50

With OCCCCCCCCCCCCCc1cccnc1 as the compound, how does the pEC50 [1] read?
Its pEC50 is 4.80.

And the pEC50 [2]?
The pEC50 was 4.47.

And the pEC50 [3]?
Its pEC50 is 4.46.

And the pEC50 (Leishmania major)?
The pEC50 was under 4.30.

And the pEC50 (Leishmania mexicana)?
Its pEC50 is under 4.30.

And the pEC50 (Plasmodium falciparum)?
Its pEC50 is 5.12.

And the pEC50 (HEK-293T)?
The pEC50 was 3.69.

With N=C(N)c1ccc(OCCCCCOc2ccc(C(=N)N)cc2)cc1 [PENTAMIDINE] as the compound, how does the pEC50 [1] read?
Its pEC50 is 8.85.

And the pEC50 [2]?
The pEC50 was 8.49.

And the pEC50 [3]?
The pEC50 was 7.18.

What about the pEC50 (Leishmania major) of the same compound?
The pEC50 was 5.37.

And the pEC50 (Leishmania mexicana)?
The pEC50 was 5.06.

With CCCC[n+]1cccc(CCCCCCCCCCCCCO)c1 as the compound, how does the pEC50 [1] read?
The pEC50 was 6.80.

What about the pEC50 [2] of the same compound?
The pEC50 was 6.59.

What about the pEC50 [3] of the same compound?
Its pEC50 is 6.70.

What about the pEC50 (Leishmania major) of the same compound?
Its pEC50 is 6.48.

And the pEC50 (Leishmania mexicana)?
Its pEC50 is 5.77.

And the pEC50 (Plasmodium falciparum)?
Its pEC50 is 6.29.

And the pEC50 (HEK-293T)?
The pEC50 was 4.32.

What about the selectivity ratio [4] of the same compound?
The selectivity ratio was 299.

What about the selectivity ratio [5] of the same compound?
Its selectivity ratio is 299.

What about the selectivity ratio [6] of the same compound?
The selectivity ratio was 145.

What about the selectivity ratio [7] of the same compound?
The selectivity ratio was 145.

And the Activity [8]?
The Activity was “Active”.

And the Activity [9]?
The Activity was “Active”.

And the Activity [10]?
Its Activity is “inactive”.

And the Activity [11]?
The Activity was “inactive”.

And the Activity [12]?
The Activity was “inactive”.

And the Activity [13]?
Its Activity is “inactive”.

What about the Activity [14] of the same compound?
Its Activity is “inactive”.

What about the Activity [15] of the same compound?
The Activity was “Active”.

With CCN(CC)CCCC(C)Nc1ccnc2cc(Cl)ccc12 (centres undefined) [CHLOROQUINE] as the compound, how does the pEC50 (Plasmodium falciparum) read?
The pEC50 was 9.17.

For CCCC[n+]1cccc(CCCCCCCCCCCCCI)c1, which Activity [16] is on record?
Its Activity is “inactive”.

What about the pEC50 [1] of the same compound?
Its pEC50 is 7.85.

And the pEC50 [2]?
The pEC50 was 7.20.

What about the pEC50 [3] of the same compound?
Its pEC50 is 7.47.

What about the pEC50 (Leishmania major) of the same compound?
The pEC50 was 6.44.

And the pEC50 (Leishmania mexicana)?
The pEC50 was 6.54.

And the pEC50 (Plasmodium falciparum)?
The pEC50 was 6.51.

And the pEC50 (HEK-293T)?
The pEC50 was 4.59.

What about the selectivity ratio [4] of the same compound?
The selectivity ratio was over 1000.

And the selectivity ratio [5]?
Its selectivity ratio is over 1000.

And the Activity [8]?
The Activity was “Active”.

What about the Activity [9] of the same compound?
The Activity was “Active”.

And the Activity [17]?
Its Activity is “inactive”.

What about the Activity [18] of the same compound?
The Activity was “Active”.

And the Activity [19]?
Its Activity is “Active”.

What about the Activity [20] of the same compound?
The Activity was “Active”.

And the Activity [21]?
Its Activity is “inactive”.

What about the Activity [14] of the same compound?
Its Activity is “inactive”.

And the Activity [15]?
Its Activity is “Active”.

What about the Activity [22] of the same compound?
Its Activity is “Active”.

What does the source list for C[n+]1cccc(CCCCCCCCCCCCCO)c1?
pEC50 [1]: 5.64; pEC50 [2]: 5.64; pEC50 [3]: 5.57; pEC50 (Leishmania major): 5.57; pEC50 (Leishmania mexicana): 5.32; pEC50 (Plasmodium falciparum): 5.82; pEC50 (HEK-293T): 3.74; Activity [8]: Active

With c1cc2c[n+](c1)CCCCCCCCCCCCCc1ccc[n+](c1)CCCCCCCCCCCCCc1ccc[n+](c1)CCCCCCCCCCCCCc1ccc[n+](c1)CCCCCCCCCCCCC2 as the compound, how does the pEC50 [1] read?
Its pEC50 is 6.25.

What about the pEC50 [2] of the same compound?
Its pEC50 is 6.18.

And the pEC50 [3]?
The pEC50 was 6.38.

What about the pEC50 (Leishmania major) of the same compound?
Its pEC50 is 6.19.

And the pEC50 (Leishmania mexicana)?
Its pEC50 is 5.96.

And the pEC50 (Plasmodium falciparum)?
The pEC50 was 6.72.

And the pEC50 (HEK-293T)?
The pEC50 was 4.85.

And the Activity [8]?
Its Activity is “Active”.

What about the Activity [23] of the same compound?
The Activity was “Active”.

What does the source list for c1cc2c[n+](c1)CCCCCCCCCCCCCc1ccc[n+](c1)CCCCCCCCCCCCCc1ccc[n+](c1)CCCCCCCCCCCCC2 [VISCOSAMINE]?
pEC50 [1]: 6.39; pEC50 [2]: 6.31; pEC50 [3]: 6.55; pEC50 (Leishmania major): 6.14; pEC50 (Leishmania mexicana): 6.09; pEC50 (Plasmodium falciparum): 7.28; pEC50 (HEK-293T): 4.59; selectivity ratio [24]: 493; Activity [8]: Active; Activity [23]: Active
